Experimental data reported in ChEMBL document CHEMBL3286129, “Optimization of peptidomimetic boronates bearing a P3 bicyclic scaffold as proteasome inhibitors” (Eur J Med Chem, 2014).
Activity calls are given as the source filed them. The calls are words filed in the database; no cut-off is given here.

Columns and labels:
[1] = Growth inhibition of human OVCAR3 cells; assay type: functional; conditions: OVCAR-3
HT-29 = assay: Growth inhibition of human HT-29 cells; assay type: functional
IGROV-1 = assay: Growth inhibition of human IGROV1 cells; assay type: functional
COLO 205 = assay: Growth inhibition of human COLO205 cells; assay type: functional
[2] = Cytotoxicity against human renal cancer cells assessed as cell growth at 10 uM relative to control; assay type: functional; conditions: Cancer cell lines, read-out: Activity
Outline: (§1)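 Single-concentration screen against a panel of human cancer cell lines. Each value is the mean percent growth across the cell lines of that tumour subpanel.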

Chymotrypsinogen A = Chymotrypsinogen A (Bos taurus, UniProt P00766); assay: Inhibition of bovine pancreatic alpha-chymotrypsin using Suc-Leu-Leu-Val-Tyr-AMC as substrate by fluorescence assay
Outline: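 Enzyme incubated at 20 °C in 50 mM Tris pH 8.0, 100 mM NaCl, 5 mM EDTA, 7.5% DMSO with varied inhibitor concentrations. Substrate hydrolysis followed for 10 min. Ki from progress curves; mean of three determinations.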

[3] = Growth inhibition of human UACC257 cells; assay type: functional
MDA-MB-231 = assay: Growth inhibition of human MDA-MB-231 cells; assay type: functional
[4] = Cytotoxicity against human ovarian cancer cells assessed as cell growth at 10 uM relative to control; assay type: functional; conditions: Cancer cell lines, read-out: Activity; outline: as §1
HOP-62 = assay: Growth inhibition of human HOP62 cells; assay type: functional
[5] = Growth inhibition of human BT549 cells; assay type: functional
MCF7 = assay: Growth inhibition of human MCF7 cells; assay type: functional
[6] = Growth inhibition of human OVCAR5 cells; assay type: functional; conditions: OVCAR-5
NCI-H322M = assay: Growth inhibition of human NCI-H322M cells; assay type: functional
SK-MEL-28 = assay: Growth inhibition of human SK-MEL-28 cells; assay type: functional
NCI-H23 = assay: Growth inhibition of human NCI-H23 cells; assay type: functional
A498 = assay: Growth inhibition of human A498 cells; assay type: functional
[7] = Growth inhibition of human RXF393 cells; assay type: functional
[8] = target: Proteasome Macropain subunit (Homo sapiens) (UniProt P49721); assay: Inhibition of trypsin-like activity of 20S proteasome in human erythrocytes using Boc-Leu-Arg-Arg-AMC as substrate by fluorescence assay; assay type: cell-based
Outline: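 Human 20S proteasome 0.0025 mg/mL at 30 °C in 50 mM Tris pH 7.4, 50 mM NaCl, 0.5 mM EDTA, 0.03% SDS, 7.5% DMSO. Varied inhibitor concentrations; AMC release monitored continuously for 10 min, ex 380/em 460 nm. Ki derived from progress-curve IC50 fit.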

NCI-H522 = assay: Growth inhibition of human NCI-H522 cells; assay type: functional
SNB-19 = assay: Growth inhibition of human SNB19 cells; assay type: functional
[9] = read-out: LC50 (the source's name)

Sequence of Proteasome Macropain subunit (Homo sapiens) (P49721 whole entry): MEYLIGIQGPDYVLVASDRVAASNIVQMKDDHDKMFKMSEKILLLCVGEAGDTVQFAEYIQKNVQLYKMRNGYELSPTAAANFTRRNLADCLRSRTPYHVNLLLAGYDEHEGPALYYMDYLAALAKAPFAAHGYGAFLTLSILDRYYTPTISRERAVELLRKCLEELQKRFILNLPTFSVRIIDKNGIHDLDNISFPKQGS

CC(C)C[C@H](NC(=O)CCn1ccc2ncccc2c1=O)B(O)O
GI50 [1]: 4.65 µM
LC50 (concentration killing 50% of cells) [1]: > 100 µM
TGI [1]: 31.9 µM
GI50 (HT-29): 6.77 µM
LC50 (HT-29): > 100 µM
TGI (HT-29): > 100 µM
GI50 (IGROV-1): 60.2 µM
LC50 (IGROV-1): > 100 µM
TGI (IGROV-1): > 100 µM
GI50 (COLO 205): 10 µM
TGI (COLO 205): > 100 µM
CC50 (COLO 205; [9]): > 100 µM
growth at 10 µM [2]: 76.1%
Ki (Chymotrypsinogen A): Not Active
GI50 ([3]; UACC-257): 10.1 µM
TGI ([3]; UACC-257): 47 µM
CC50 ([3]; UACC-257, read-out: LC50 (the source's name)): > 100 µM
GI50 (MDA-MB-231): 7.94 µM
TGI (MDA-MB-231): 32.5 µM
CC50 (MDA-MB-231; [9]): > 100 µM
growth at 10 µM [4]: 84.2%
GI50 (HOP-62): 29.8 µM
TGI (HOP-62): > 100 µM
CC50 (HOP-62; [9]): > 100 µM
GI50 ([5]; BT-549): 3.49 µM
TGI ([5]; BT-549): 12.5 µM
CC50 ([5]; BT-549, read-out: LC50 (the source's name)): > 100 µM
GI50 (MCF7): 3.61 µM
TGI (MCF7): > 100 µM
CC50 (MCF7; [9]): > 100 µM
GI50 [6]: 17.1 µM
LC50 [6]: > 100 µM
TGI [6]: > 100 µM
GI50 (NCI-H322M): > 100 µM
TGI (NCI-H322M): > 100 µM
CC50 (NCI-H322M; [9]): > 100 µM
GI50 (SK-MEL-28): 7.17 µM
TGI (SK-MEL-28): > 100 µM
CC50 (SK-MEL-28; [9]): > 100 µM
GI50 (NCI-H23): 25.4 µM
TGI (NCI-H23): > 100 µM
CC50 (NCI-H23; [9]): > 100 µM
GI50 (A498): 3.07 µM
LC50 (A498): > 100 µM
TGI (A498): 24.3 µM
GI50 ([7]; RXF 393): 3.29 µM
TGI ([7]; RXF 393): 14.3 µM
CC50 ([7]; RXF 393, read-out: LC50 (the source's name)): 54.2 µM
inhibition [8]: inactive
GI50 (NCI-H522): 4.66 µM
LC50 (NCI-H522): > 100 µM
TGI (NCI-H522): 21.7 µM
GI50 (SNB-19): 41.2 µM
